How the values were obtained:
[1] = Lipophilicity (Log D) was determined; assay type: physicochemical; settings: octanol/water
Procedure, shortened: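 LogD was determined by an HPLC method.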

[2] = biological target: Metabotropic glutamate receptor 5 (Rattus norvegicus, UniProt P31424); assay: Binding affinity towards mGlu5 receptors in rat brain membranes was evaluated; assay type: cell membranes
Procedure, shortened: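 Displacement of [3H]-methoxy-PEPy (specific activity 67.6 Ci/mmol) binding to rat brain membranes, incubated at room temperature (equilibrium within 60 min). Nonspecific binding was defined with an unlabelled mGlu5 antagonist as cold displacer. Concentration–response curves gave IC50 values.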

[3] = biological target: T1, Metabotropic glutamate receptor 5 (Homo sapiens, UniProt P41594); assay: In vitro functional potency using an automated assay employing LtK-cells stably expressing human recombinant mGlu5 receptor by measuring changes in cytosolic [Ca2+] concentration
T1 sequence (P41594 whole entry): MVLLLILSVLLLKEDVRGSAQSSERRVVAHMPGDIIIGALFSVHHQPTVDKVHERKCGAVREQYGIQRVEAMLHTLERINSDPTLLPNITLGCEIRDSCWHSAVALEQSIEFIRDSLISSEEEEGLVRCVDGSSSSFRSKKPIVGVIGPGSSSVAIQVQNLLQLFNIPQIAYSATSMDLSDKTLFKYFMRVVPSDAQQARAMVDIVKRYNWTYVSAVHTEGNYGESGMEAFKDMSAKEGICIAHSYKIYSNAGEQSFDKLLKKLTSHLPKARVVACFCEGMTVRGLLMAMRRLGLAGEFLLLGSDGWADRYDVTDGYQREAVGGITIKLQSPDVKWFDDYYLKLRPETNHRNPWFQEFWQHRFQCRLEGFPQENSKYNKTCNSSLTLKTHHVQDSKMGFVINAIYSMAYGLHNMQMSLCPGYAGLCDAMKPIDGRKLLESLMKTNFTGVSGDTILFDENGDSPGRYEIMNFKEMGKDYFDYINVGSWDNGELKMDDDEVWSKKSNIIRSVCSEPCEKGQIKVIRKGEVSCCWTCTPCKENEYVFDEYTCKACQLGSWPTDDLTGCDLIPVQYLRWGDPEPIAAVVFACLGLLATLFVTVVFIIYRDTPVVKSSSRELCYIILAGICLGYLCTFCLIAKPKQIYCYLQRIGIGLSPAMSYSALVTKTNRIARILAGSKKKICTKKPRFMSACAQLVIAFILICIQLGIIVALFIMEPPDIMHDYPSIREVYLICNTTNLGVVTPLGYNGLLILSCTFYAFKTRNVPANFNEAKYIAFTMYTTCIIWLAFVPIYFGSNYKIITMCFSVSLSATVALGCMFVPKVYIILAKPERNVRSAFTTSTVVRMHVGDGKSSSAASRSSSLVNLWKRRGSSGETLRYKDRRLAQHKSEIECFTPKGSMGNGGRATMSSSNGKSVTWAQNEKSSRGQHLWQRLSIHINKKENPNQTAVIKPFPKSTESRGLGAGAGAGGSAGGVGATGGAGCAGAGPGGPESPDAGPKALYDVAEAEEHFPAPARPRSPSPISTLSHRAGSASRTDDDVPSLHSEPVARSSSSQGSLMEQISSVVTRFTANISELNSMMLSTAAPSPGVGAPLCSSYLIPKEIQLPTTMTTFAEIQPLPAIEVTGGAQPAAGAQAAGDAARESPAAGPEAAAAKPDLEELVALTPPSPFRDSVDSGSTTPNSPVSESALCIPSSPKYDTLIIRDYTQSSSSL
Procedure, shortened: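 Ltk- cells stably expressing recombinant human mGlu5 were loaded with fura-2. Glutamate-evoked rises in cytosolic Ca2+ were read by fluorescence. Concentration–response curves used 12 concentrations in duplicate wells, from two or more separate experiments.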

[4] = biological target: T1, Metabotropic glutamate receptor 5; assay: Binding affinity towards human mGlu5 receptors expressed in LtK-cells; assay type: cell-based

Sequence of Metabotropic glutamate receptor 5 (Rattus norvegicus, UniProt P31424) (P31424 whole entry): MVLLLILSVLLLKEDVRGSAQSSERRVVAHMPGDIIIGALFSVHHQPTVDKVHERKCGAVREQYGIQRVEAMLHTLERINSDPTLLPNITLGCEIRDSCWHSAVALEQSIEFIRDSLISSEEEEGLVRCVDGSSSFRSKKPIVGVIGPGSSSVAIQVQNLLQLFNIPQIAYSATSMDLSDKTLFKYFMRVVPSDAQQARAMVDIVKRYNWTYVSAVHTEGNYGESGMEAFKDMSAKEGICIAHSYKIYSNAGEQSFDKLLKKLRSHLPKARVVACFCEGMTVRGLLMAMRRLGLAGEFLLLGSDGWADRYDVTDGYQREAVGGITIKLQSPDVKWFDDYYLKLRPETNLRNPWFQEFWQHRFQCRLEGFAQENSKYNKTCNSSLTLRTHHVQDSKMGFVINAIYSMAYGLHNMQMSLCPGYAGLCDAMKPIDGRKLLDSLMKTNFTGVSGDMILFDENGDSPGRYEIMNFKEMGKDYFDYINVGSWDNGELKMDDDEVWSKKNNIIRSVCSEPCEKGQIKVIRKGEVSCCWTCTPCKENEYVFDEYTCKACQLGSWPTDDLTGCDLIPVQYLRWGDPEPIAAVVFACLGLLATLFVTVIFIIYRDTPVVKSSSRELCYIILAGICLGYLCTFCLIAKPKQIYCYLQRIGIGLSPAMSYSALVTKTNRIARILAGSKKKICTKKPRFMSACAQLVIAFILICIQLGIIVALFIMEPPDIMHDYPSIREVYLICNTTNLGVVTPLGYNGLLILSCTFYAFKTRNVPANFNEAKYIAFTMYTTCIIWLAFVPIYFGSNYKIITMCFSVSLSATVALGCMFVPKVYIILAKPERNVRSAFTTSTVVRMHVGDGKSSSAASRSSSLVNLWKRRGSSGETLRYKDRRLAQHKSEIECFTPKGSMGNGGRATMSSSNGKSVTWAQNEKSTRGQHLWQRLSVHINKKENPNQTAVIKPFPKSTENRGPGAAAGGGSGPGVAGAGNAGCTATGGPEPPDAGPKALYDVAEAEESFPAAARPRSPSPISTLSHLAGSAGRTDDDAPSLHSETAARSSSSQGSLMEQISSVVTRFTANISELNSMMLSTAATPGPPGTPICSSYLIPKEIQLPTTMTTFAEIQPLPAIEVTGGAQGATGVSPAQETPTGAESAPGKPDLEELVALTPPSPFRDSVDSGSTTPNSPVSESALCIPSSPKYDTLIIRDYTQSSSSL

Row | logD [1] | IC50 [2] [nM] | IC50 [3] [nM] | IC50 [4] [nM] | SMILES
1 | 2.25 | 12 | 1 | – | [3H]C([3H])([3H])Oc1cncc(C#Cc2ccccn2)c1
2 | 2.4 | – | 7 | 47 | [3H]C([3H])([3H])OCc1cncc(C#Cc2csc(C)n2)c1
3 | 2.5 | – | – | – | Cc1cncc(C#Cc2csc(C)n2)c1
4 | 2 | – | 19 | – | COCc1cncc(C#Cc2ccccn2)c1

— ChEMBL document CHEMBL1136508, “[3H]-methoxymethyl-MTEP and [3H]-methoxy-PEPy: potent and selective radioligands for the metabotropic glutamate subtype 5 (mGlu5) receptor” (Bioorg Med Chem Lett, 2003)
